Experimental data taken from ChEMBL document CHEMBL5653608 (Br J Pharmacol, 2011).

Assays:
[1] = Induction of relaxation in […] C57BL/6 mouse trachea at 0.1 to 30 uM incubated for 30 mins relative to control (reference value: 21.6 +/- 8.8%); type: functional; design: scale not given: the % may be the effect or the level left; conditions: dose 0.1-30 µM, 0.5 h
[2] = Inhibition of EFS-induced contraction of human myometrium incubated for 60 mins; type: functional, tissue-based
Outline: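 Human myometrial strips (donors aged 24–76) in a 15 mL Krebs bath at 37°C, under EFS at 15 V, 1.5 ms pulses, 10 s every 100 s, at a submaximal 15 Hz. Antagonist (10 or 100 nM) or vehicle was equilibrated for 60 min. Cumulative butaprost (0.1 nM–10 µM) or PGE2 (0.1 nM–3 µM) was given for at least five EFS responses per concentration. pKB was calculated from same-donor concentration ratios.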

[3] = Inhibition of EFS-induced contraction of Beagle dog bronchiole; type: functional, tissue-based, Canis lupus familiaris
[4] = Induction of relaxation in forskolin-induced carbachol pre-contracted C57BL/6 mouse trachea incubated for 30 mins; type: functional, tissue-based
Outline: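 Male C57BL/6 tracheal rings at 0.35 g tension in Krebs (95% O2/5% CO2, 37°C). Rings were precontracted with 10 µM carbachol before cumulative half-log PGE2 (0.1 nM–30 µM). Curves were repeated in the same ring after 30 min with 3 nM antagonist or DMSO, and 10 µM forskolin set maximal relaxation. pKB = log(CR−1) − log[B].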

Work on CCCC1([C@H](O)C/C=C/[C@H]2[C@H](O)CC(=O)[C@@H]2CCCCCCC(=O)OC)CCC1 [BUTAPROST] yielded an Activity [1] of 69.1%, an IC50 [2] of 27.8 nM and an EC50 [3] of 139 nM. For the same compound, the EC50 [4] was 893 nM.
